# LMPTP inh = LMPTP phosphatase inhibitors, primary screen, biochemical, fluorescence intensity, uHTS; Low molecular weight phosphotyrosine protein phosphatase (Homo sapiens), P24666; recombinant LMPTP-A, OMFP fluorogenic substrate; inhibition, % at 20 µM; hit rate 0.22% among 360,000; AID 651560, 2012;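 active means compounds that cut the enzyme signal by at least half of the control window in the single-dose screen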;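 further: plate controls were DMSO wells with enzyme plus substrate for no effect and substrate without enzyme for full effect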
#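 Test system: LMPTP-A phosphatase enzyme. Amount: LMPTP-A at 0.625 nM final in the reaction. Reagent: OMFP substrate, 400 µM final. Times: 50 min at room temperature. Signal: endpoint fluorescence intensity from OMFP dephosphorylation. Read-out basis: % inhibition. Benchmarks: no-enzyme and uninhibited controls.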
# STEP inh = STEP phosphatase inhibitors, primary screen, biochemical, fluorescence intensity, uHTS; Tyrosine-protein phosphatase non-receptor type 5 (Homo sapiens), P54829; recombinant STEP, OMFP fluorogenic substrate; inhibition, % at 20 µM; hit rate 0.25% among 360,000;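 active means inhibition at 20 µM, scaled per plate between control wells, above about 37%, limit read from the data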;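 further: 0% = DMSO with enzyme and substrate and 100% = substrate only without enzyme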
#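 Test system: STEP tyrosine phosphatase / Reagent: OMFP at 25 µM / Doses: 20 µM, 1% DMSO / Read-out: percent inhibition scaled to no-enzyme and uninhibited-enzyme controls, plate-pattern corrected / Detection: FITC-channel fluorescence of OMFP product / Medium: Bis-Tris buffer pH 6.0, 2.5 mM DTT, 0.005% Tween 20 / Schedule: 20 min at room temperature, dark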
# SUMO1-SIM PPI = modulators of SUMO1 protein-protein interactions, primary screen, biochemical, uHTS; inhibition, % at 20 µM; hit rate 0.33% among 360,000; Small ubiquitin-related modifier 1 (Homo sapiens), P63165; SUMO1 binding to a labelled peptide, TR-FRET, 1 h; AID 602429, 2012; in the data active means inhibition above about 37%
# Scp1 inh = Scp-1 phosphatase inhibitors, primary screen, biochemical, colorimetric, uHTS; Carboxy-terminal domain RNA polymerase II polypeptide A small phosphatase 1 (Homo …; inhibition, % at 20 µM; Recombinant Scp1, phosphopeptide, malachite green phosphate absorbance; AID 493091, 2011; hit rate 0.88% among 340,000;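 active means inhibition above about 50% at 20 µM, limit read from the data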;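 further: plate controls were DMSO wells with enzyme for no effect and wells lacking enzyme for full effect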
#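 Test system: SCP-1 phosphatase catalytic domain, residues 76-261; measured by: colorimetric phosphate reagent with accelerator and stabiliser, absorbance at 630 nm; timing: enzyme reaction 45 min at room temperature, colour 5 min, stabilisation 30 min; also added: Phosphorylated 17-residue peptide substrate; compound dosing: one concentration, 20 µM, with 1.0% DMSO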
# DNMT1 inh = human DNMT1 methyltransferase inhibitors, primary screen, biochemical, molecular beacon, fluorescence, HinP1I cleavage, uHTS. AID 588458, 2011. inhibition (reported as % activation of signal), % at 10 µM. hit rate 0.83% among 360,000; in the data active means inhibition above about 50%
# Active calls of the source: *; . = no result given. In the library only some 1.7% were active in any assay of this set; here they are far more common.
SMILES,LMPTP inh,STEP inh,SUMO1-SIM PPI,Scp1 inh,DNMT1 inh
O=C(C[n+]1ccc2ccccc2c1)c1cccc2ccccc12,1.9,-1.4,-20.8,3.0,-3.5
COc1cc2cnc(-c3ccccc3)c(-c3ccc(C(F)(F)F)cc3)c2cc1OC,2.7,-3.5,9.4,18.1,-5.0
COc1cccc(CN2CC(C(=O)NCCn3ccc(C)n3)CCC2=O)c1 (centres undefined),2.9,0.8,2.3,-5.3,2.5
O=c1c2cc(Br)ccc2nc(-c2ccc(Cl)cc2)n1O,50.9*,95.5*,0.8,65.5*,0.0
COCCNC(=O)C1(C)CCCN(Cc2cc(-c3ccccc3)on2)C1 (centres undefined),-1.1,-0.8,-2.0,.,4.7
Cc1cc(=O)[nH]c(SCC(=O)Nc2c(C)n(C)n(-c3ccccc3)c2=O)n1,-1.3,-2.3,1.6,-2.7,3.2
CCCNC(=O)c1ccc2c(=O)c(O)c(-c3ccc(C)cc3)[nH]c2c1,0.1,1.4,-29.2,-6.2,14.6
Cc1c(C)c2ccc(OCC(=O)N[C@@H](Cc3ccccc3)C(=O)O)cc2oc1=O,-0.3,-2.4,8.3,-1.4,-1.6
CCn1cc(C(=O)NCc2ccc3c(c2)OCO3)c(=O)c2cc(F)c(N3CCN(C(=O)c4ccco4)CC3)cc21,53.4*,4.7,7.7,8.8,-15.8
CC(C)(C)OC(=O)N1CCC(c2cc(=O)n3[nH]cc(C(=O)Nc4ccc(F)c(Cl)c4)c3n2)CC1,5.6,-2.3,50.6*,6.0,-10.0
COc1ccc2[nH]c3c(=O)n(/N=C/c4ccc(OC)c(CN5CCCC5)c4)c(C)nc3c2c1,7.5,0.3,66.2*,-4.1,11.9
O=C(OCCNc1nc(-c2ccccc2)nc2ccccc12)c1cccnc1,61.7*,-0.1,2.5,1.0,-1.4
CCOC(=O)c1c(NC(=O)c2ccco2)n(C2CCCCC2)c2nc3ccccc3nc12,6.0,1.0,39.7*,-2.6,39.3
CC(C)c1ccc(CN2CCC(n3nccc3NC(=O)C3CCCC3)CC2)cc1,-2.7,0.2,-1.0,.,-9.8
CC(C)c1cc(C(=O)NCc2ccc(F)cc2)c(N)s1,1.5,.,0.2,.,.
COc1ccc(OC)c(-c2csc(NC(=O)Cn3[nH]c(=O)c4ccccc4c3=O)n2)c1,0.2,4.5,64.0*,-0.7,-6.3
COc1ccccc1NC(=O)C[n+]1ccccc1C,-2.2,0.0,0.9,-3.0,-3.2
COCCN=c1scc(-c2ccco2)n1/N=C/c1ccc(O)c(O)c1O,73.5*,7.7,19.4,88.5*,69.8*
CCCCCOC(=O)c1c(N)n(CCOC)c2nc3ccccc3nc12,1.3,1.7,5.2,-0.3,-15.3
COc1ccc(C(=O)NC2CC2)cc1OC1CCN(Cc2ccc(NC(C)=O)cc2)CC1,-1.3,-1.6,2.8,-3.4,1.1
Cc1nc2ccc3nc(NC(=O)c4ccco4)sc3c2s1,0.3,3.6,54.5*,25.1,6.3
CCOc1ccc(NS(=O)(=O)c2ccc(NS(=O)(=O)c3ccccc3)cc2)cc1,1.6,-2.2,1.7,-6.2,2.5
Cn1c(O)c(N=NC(=O)c2ccccc2O)c2ccccc21,3.6,1.1,-12.6,26.2,0.7
CC1(C)CC(N2CCOCC2)=CC(=[N+]2CCOCC2)C1,-0.8,-1.3,10.9,2.2,-0.5
CS(=O)(=O)c1ccc(Cl)c(NC(=O)COC(=O)CCN2C(=O)C3CC=CCC3C2=O)c1 (centres undefined),-1.4,3.0,-4.6,-9.8,5.0
SMILES,LMPTP inh,STEP inh,SUMO1-SIM PPI,Scp1 inh,DNMT1 inh
O=C(O)CCN1C(=O)c2ccc(NC(=O)c3ccco3)cc2C1=O,0.3,-2.0,-14.1,2.0,-4.3
O=C(Nc1cccc2ccccc12)c1ccc2sc([C@H]3C[C@H](O)[C@@H](CO)O3)nc2c1,-0.8,2.3,-0.2,.,1.1
CC(=O)Oc1cc(C(=O)OCC(=O)NC23CC4CC(CC(C4)C2)C3)cc(OC(C)=O)c1OC(C)=O,21.6,1.7,8.9,69.8*,15.6
COc1ccc(-c2noc(CCCC(=O)N3CCN(c4cc(C)ccc4C)CC3)n2)cc1,5.5,7.4,41.9*,3.9,-2.9
Nc1nccnc1C(=O)OCC(=O)Nc1ccc2[nH]c(=O)[nH]c2c1,3.0,1.7,80.2*,10.0,1.7
O=C(O)CCCN1C(=O)C2C3C=CC(C2C1=O)C1C(=O)N(CCCC(=O)O)C(=O)C31 (centres undefined),-1.5,-1.3,3.5,-2.0,2.0
CC(=O)c1cccc(NC(=O)c2cccc3c(-c4cccc(C(N)=O)c4)coc23)c1,2.3,1.4,49.5*,.,-4.8
C=CCCCCCCCCC(=O)N1CCN(c2cc3c(cc2F)c(=O)c(C(=O)O)cn3CC)CC1,17.2,3.6,2.2,-19.0,1.7
CN(C)c1ncc(C2=C(Cl)C(=O)C(N3CCCC3)=C(Cl)C2=O)s1,13.5,7.3,34.9,18.0,69.2*
O=C1c2cccc3cc([N+](=O)[O-])cc(c23)C(=O)N1CCN1CCCC1,40.3,3.7,-21.2,-1.8,70.5*
COc1cccc(NC(=O)CN(C)C(=O)C2=COCCO2)c1,-1.8,-3.4,-2.9,1.8,1.9
CCn1cc(C(=O)NCc2ccccc2F)c(=O)c2ccc(C)nc21,-0.8,1.3,15.5,-12.1,2.6
COc1cc(-c2ccc(Nc3ccccc3C(=O)O)c(OC)c2)ccc1Nc1ccccc1C(=O)O,7.0,0.9,60.8*,70.5*,108.5*
C#CCOCCOCCOCCNc1nc(N2CCN(C(=O)CCCCCCCCCCNC(=O)[C@H](CO)n3cc(CCCSC)nn3)CC2)nc(N2CCN(C(=O)CCCCCCCCCCNC(=O)[C@H](CCCN=C(N)N)n3cc(C[C@@H](C)CC)nn3)CC2)n1,16.8,18.6,89.9*,62.7*,-105.4
COc1cc(/C=C(\CC(=O)O)c2nc3ccccc3s2)ccc1OCC(=O)Nc1ccccc1F,0.7,3.5,-0.6,-8.2,-1.3
C/C(=N\Nc1nncc2ccccc12)c1ccc(O)cc1,1.3,0.1,-3.7,-0.8,-0.9
CCOC(=O)C1=CN(Cc2ccco2)S(=O)(=O)N(C)C1c1ccc(F)c(Cl)c1 (centres undefined),1.6,0.6,-0.7,-6.6,1.1
CC(C)C[C@H](NC(=O)OC(C)(C)C)c1n[nH]c(=S)n1N,-0.6,0.9,0.4,-3.1,-2.8
CC(C)=C1CCC(C)CC1=NNC(N)=S (centres undefined),-1.0,-1.4,-3.0,56.0*,1.0
